Source: PubChem (The Scripps Research Institute Molecular Screening Center)
Compounds with a hit are over-represented: about 2.7% of the library has one in this group of screens.
PAFAH2 FP inh: PAFAH2 (human) inhibition. inhibition, % at 3.39 µM. AID 492956. recombinant PAFAH2, FP-rhodamine activity probe, fluorescence polarization. 0.99% of 340,000 active;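 active = inhibition above the mean over all tested compounds plus 3 SD, cut at about 30% in these data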;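 also: inhibitors block probe labeling of enzyme so polarization drops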
pPAFAH inh: pPAFAH (human) enzyme inhibition | 1.5% of 330,000 active | recombinant pPAFAH, FP-rhodamine probe fluorescence polarization | inhibition, % at 3.39 µM;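 active = inhibition above the mean inhibition across the screen plus 3 SD, cut at about 25% in these data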;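 also: inhibitors block binding of the rhodamine activity-based probe so polarization drops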
RBBP9 inhibitor: inhibitors of human serine hydrolase RBBP9. 0.2% of 220,000 active. inhibition, % at 7.94 µM. O75884. recombinant RBBP9, FP-Rh probe fluorescence polarization;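 active = inhibition above the campaign mean of all tested compounds plus 3 SD, cut at about 14% in these data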
Target sequence (O75884 whole entry, looked up): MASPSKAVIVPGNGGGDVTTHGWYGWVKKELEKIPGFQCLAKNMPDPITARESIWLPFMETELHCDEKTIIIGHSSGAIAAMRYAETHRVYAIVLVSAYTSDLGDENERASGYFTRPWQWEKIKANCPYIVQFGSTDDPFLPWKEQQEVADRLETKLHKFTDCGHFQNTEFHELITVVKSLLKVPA
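Measured by – fluorescence polarization · Test system – RBBP9 protein · Input – 2.5 µM RBBP9 dispensing solution, before mixing · Measure – percent inhibition from mP, scaled between DMSO and no-protein wells · Benchmarks – DMSO-treated enzyme wells and wells lacking RBBP9 · Times – preincubation 30 min plus labeling 45 min at 25 °C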
PAFAH1B2 FP inh: PAFAH1B2 (human) inhibition; P68402; recombinant PAFAH1B2, FP-rhodamine activity probe, fluorescence polarization; inhibition, % at 3.39 µM; 1.2% of 340,000 active;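 active = inhibition above the mean of all tested compounds plus 3 SD, cut at about 24% in these data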
Target sequence (P68402 whole entry, looked up): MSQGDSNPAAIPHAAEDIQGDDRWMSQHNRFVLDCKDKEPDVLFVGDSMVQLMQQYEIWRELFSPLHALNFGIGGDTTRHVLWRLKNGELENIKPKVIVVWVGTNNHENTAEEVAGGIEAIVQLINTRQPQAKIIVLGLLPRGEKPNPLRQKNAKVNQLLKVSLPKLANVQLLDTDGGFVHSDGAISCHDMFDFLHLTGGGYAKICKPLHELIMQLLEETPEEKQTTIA
PAFAH1B3 FP inh: blocks human PAF acetylhydrolase 1B catalytic subunit 3; AID 492972; 0.28% of 340,000 active; recombinant PAFAH1B3, FP-rhodamine probe, fluorescence polarization; inhibition, % at 3.39 µM; Q15102;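 active = inhibition above the screen-wide average of all tested compounds plus 3 SD, cut at about 25% in these data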
Target sequence (Q15102 whole entry, looked up): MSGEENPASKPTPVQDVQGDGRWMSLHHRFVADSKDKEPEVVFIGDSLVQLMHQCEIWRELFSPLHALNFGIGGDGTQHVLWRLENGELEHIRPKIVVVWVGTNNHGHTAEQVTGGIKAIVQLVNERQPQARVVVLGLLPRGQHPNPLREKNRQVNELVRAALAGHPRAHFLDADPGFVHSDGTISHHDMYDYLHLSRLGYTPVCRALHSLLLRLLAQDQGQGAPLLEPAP
pPAFAH confirm: confirmation of human plasma PAF acetylhydrolase (pPAFAH) inhibitors | shares compounds with pPAFAH inh | recombinant pPAFAH, FP-Rh probe fluorescence polarization | inhibition, % at 3.39 µM | 72% of 2,300 active;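 active = mean inhibition of the triplicate above the hit cutoff set for the earlier primary screen, cut at about 25% in these data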
Each line names hits and unclear results; the compound was inactive in the other large screens (follow-up assays come after a bar, where shown).

CC(=O)Nc1ccc(Cc2ccncc2)cc1	none
O=C(O)c1cc(O)c2c(c1)C(=O)c1cccc(O)c1C2=O	PAFAH2 FP inh 34.0, pPAFAH inh 36.0, RBBP9 inhibitor 26.8 | pPAFAH confirm inactive
COc1ccc(COC(=O)c2cc([N+](=O)[O-])ccc2N2CCOCC2)cc1F	pPAFAH inh 43 (no result: RBBP9 inhibitor) | pPAFAH confirm inactive
O=C(c1cc(-c2ccc(Br)cc2)nc2ccccc12)N1CCN(c2ccccc2O)CC1	none (no result: RBBP9 inhibitor)
O=C(c1ccccc1)c1ccc2nc(-c3ccco3)c(-c3ccco3)nc2c1	PAFAH2 FP inh 31.1, pPAFAH inh 58.2, PAFAH1B3 FP inh 32.2 | pPAFAH confirm 43.3
CCN(C(=O)C(C)N1C(=O)/C(=C/c2ccco2)SC1=S)C1CCS(=O)(=O)C1 (stereo not given)	pPAFAH inh 44 (no result: RBBP9 inhibitor) | pPAFAH confirm inactive
O=c1c(O)c(-c2ccc(O)c(O)c2)oc2cc(O)cc(O)c12	pPAFAH inh 53, PAFAH1B2 FP inh 29, PAFAH1B3 FP inh 53 (no result: RBBP9 inhibitor) | pPAFAH confirm 82
O=C(O)c1ccc(N/N=C/c2ccc(-c3cc(Cl)ccc3Cl)o2)cc1	pPAFAH inh 37 | pPAFAH confirm 56
CCOc1ccc(/C(O)=C2/C(=O)C(=O)N(CCCN3CCOCC3)C2c2ccc(C)cc2)cc1C (stereo not given)	none (no result: pPAFAH inh, RBBP9 inhibitor)
COc1ccc(S(=O)(=O)Nc2c(C)n(C)n(-c3ccccc3)c2=O)c(Cl)c1Cl	pPAFAH inh 62.1 (no result: RBBP9 inhibitor) | pPAFAH confirm inactive
Cc1ccc(/C=C2/SC(=S)N(C3CCCCC3)C2=O)o1	pPAFAH inh 37 (no result: RBBP9 inhibitor) | pPAFAH confirm inactive
O=C1CC(=O)N(Cc2ccco2)C(=O)N1	pPAFAH inh 36.5 | pPAFAH confirm inactive
COC(=O)c1[nH]c2cc(OC)ccc2c1NC(=O)CCN1CCCCC1	pPAFAH inh 39 | pPAFAH confirm inactive
Clc1cc(Cl)c(Cl)c(Cl)c1Cl	none (no result: RBBP9 inhibitor)
O=C(Nc1cnc2ccccc2c1)c1ccncc1	pPAFAH inh 52 | pPAFAH confirm inactive
O=C(O)c1ccc(N/N=C/c2ccc(-c3cccc(Cl)c3)o2)cc1	pPAFAH inh 65 | pPAFAH confirm 47
O=C(/C=C/c1ccoc1)c1ccccc1O	none
C/C(=N\NC(=O)c1nnn(-c2nonc2N)c1COc1ccc(F)cc1)c1ccc(Cl)cc1	none
CC1CCCN(C(=O)c2ccc3ncsc3c2)C1 (stereo not given)	none (no result: pPAFAH inh, RBBP9 inhibitor)
COc1cc([N+](=O)[O-])cc(/C=N/NC(=O)C(C)Nc2cccc3ccccc23)c1O (stereo not given)	pPAFAH inh 39.7 | pPAFAH confirm 58.8
COc1cc(Cl)c(C)cc1NC(=O)COC(=O)C1CC1C (stereo not given)	none (no result: RBBP9 inhibitor)
O=C(NCCc1ccccc1)c1ccc2nc(-c3ccco3)c(-c3ccco3)nc2c1	pPAFAH inh 60.4 | pPAFAH confirm 36.7
CNc1ccc(Br)cc(C(=O)/C=C/c2ccc3c(c2)OCO3)c1=O	PAFAH2 FP inh 31.4, pPAFAH inh 45.1 | pPAFAH confirm 28.2
CC(=O)N1c2ccc(S(=O)(=O)N3CCC(C(=O)Nc4cccc(Cl)c4)CC3)cc2CC1C (stereo not given)	pPAFAH inh 39 (no result: RBBP9 inhibitor) | pPAFAH confirm inactive
COc1ccc(-c2csc(NS(=O)(=O)c3ccc([N+](=O)[O-])cc3)n2)cc1	pPAFAH inh 38 | pPAFAH confirm 45
COc1ccccc1C1CCN(C(=O)c2cccs2)CC1	none (no result: PAFAH2 FP inh, PAFAH1B2 FP inh, PAFAH1B3 FP inh)
COc1ccc(C)cc1NC(=O)c1ccccc1N(C)S(=O)(=O)c1ccccc1	none (no result: RBBP9 inhibitor)
CN(C)C1(CNC(=O)c2cccc(S(=O)(=O)Nc3ccc(Br)cc3)c2)CCCCC1	pPAFAH inh 43 (no result: RBBP9 inhibitor) | pPAFAH confirm 42
Cc1ccc(/C=C/C(=O)c2ccccc(=O)c2O)c(C)c1	pPAFAH inh 69.3 | pPAFAH confirm inactive
CCC(=O)c1ccc(OC(=O)C2CCN(C3=NS(=O)(=O)c4ccccc43)CC2)cc1	none (no result: RBBP9 inhibitor)
O=C(CCNC(=O)c1ccc(Br)cc1)NCCCSc1ccccc1	none (no result: RBBP9 inhibitor)
Nc1cc2nc3ccccc3oc-2cc1=O	pPAFAH inh 36 | pPAFAH confirm inactive
N#C/C(=N\Nc1cccc(C(F)(F)F)c1)C(=O)c1ccsc1	pPAFAH inh 37 | pPAFAH confirm 29
CC1CC(CCC(=O)NC(=S)Nc2ccc(Cl)cn2)C(=O)O1 (stereo not given)	none
Nc1nc(-c2ccccc2)c(N=Nc2ccccc2Cl)s1	pPAFAH inh 38.9 | pPAFAH confirm 52.7
CCOc1cc2nc(-c3ccc(OC)c(OC)c3)nc(NCCCN3CCOCC3)c2cc1OC	none
O=C(Nc1nc(-c2ccco2)c(-c2ccco2)s1)c1c(F)cccc1Cl	pPAFAH inh 48 (no result: RBBP9 inhibitor) | pPAFAH confirm inactive
COc1ccc(C2C(C(=O)c3ccco3)=C(O)C(=O)N2CCCn2ccnc2)c(OC)c1 (stereo not given)	none (no result: RBBP9 inhibitor)
CC(=O)c1ccc(NS(=O)(=O)c2ccc3c(c2)N(C(C)=O)CCO3)cc1	none (no result: RBBP9 inhibitor)
O=c1c(-c2c(O)cc(O)c3c(=O)cc(-c4ccc(O)cc4)oc23)c(-c2ccc(O)cc2)oc2cc(O)cc(O)c12	pPAFAH inh 66, PAFAH1B3 FP inh 44 (no result: RBBP9 inhibitor) | pPAFAH confirm 68
CCn1c(=O)n(CC)c2cc(S(=O)(=O)Nc3c(C)cccc3C)ccc21	none
COc1ccc(C2CC(c3cccs3)=NN2c2nc(-c3ccccc3)cs2)cc1OC (stereo not given)	none
O=C(CN1CCN(C(=O)c2cccc(-n3cnnn3)c2)CC1)Nc1ccccc1Cl	none (no result: RBBP9 inhibitor)
O=S1(=O)CCC(=Nc2ccc(Cl)cc2)c2ccsc21	none
Cc1nnsc1C(=O)N/N=C/c1ccc2ccccc2c1O	pPAFAH inh 36 | pPAFAH confirm 48
O=C(Nc1ccc(NC(=O)c2cccc([N+](=O)[O-])c2)cc1)c1cccc([N+](=O)[O-])c1	none (no result: RBBP9 inhibitor)
CCOC(=O)c1cc(-c2ccc(F)cc2)n(CCC(=O)NC2CCN(Cc3ccccc3)CC2)c1C	pPAFAH inh 40 | pPAFAH confirm inactive
CC(=O)c1cccc(NC(=O)COC(=O)C2CCCN2C(=O)c2cccs2)c1 (stereo not given)	none (no result: RBBP9 inhibitor)
COc1cc([N+](=O)[O-])ccc1NC(=O)COC(=O)C=C(C)C	none
Nc1ccc2nc(-c3ccc(-c4nc5ccc(N)cc5[nH]4)cc3)[nH]c2c1	none (no result: PAFAH2 FP inh, RBBP9 inhibitor, PAFAH1B2 FP inh, PAFAH1B3 FP inh)
CCCC1=Nc2cc(C(=O)NCCCN3CCN(C)CC3)ccc2Sc2ccccc21	pPAFAH inh 34 (no result: RBBP9 inhibitor) | pPAFAH confirm inactive
CN(C)S(=O)(=O)c1ccc(Cl)c(C(=O)OCC(=O)NC(=O)NC2CCCC2)c1	none (no result: RBBP9 inhibitor)
